Source: ChEMBL document CHEMBL5344428, “Discovery, Crystallographic Studies, and Mechanistic Investigations of Novel Phenylalanine Derivatives Bearing a Quinazolin-4-one Scaffold as Potent HIV Capsid Modulators” (J Med Chem, 2023)

Assays:
[1] = Cytotoxicity against human MT4 cells assessed as reduction in cell viability incubated for 5 days by MTT assay; format: toxicity, cell-based; settings: MT4 cells, time 5 day
Method in brief: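 Uninfected MT-4 cells were exposed to compound, and viability was read by the MTT method. […] Each value was run in at least triplicate and averaged from at least three independent experiments.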

[2] = Selectivity ratio of EC50 for antiviral activity against HIV1 IIIB infected in human MT4 cells to EC50 for antiviral activity against HIV2 ROD infected in human MT4 cells; format: toxicity, cell-based
Method in brief: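 Ratio is EC50 against HIV-1 IIIB divided by EC50 against HIV-2 ROD. Both EC50 values come from MTT-read protection of infected MT-4 cells.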

[3] = Selectivity index, ratio of CC50 for cytotoxicity against human MT4 cells to EC50 for antiviral activity against HIV2 ROD infected in human MT4 cells; format: toxicity, cell-based; settings: read-out: Ratio CC50/EC50
Method in brief: (§1)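 SI is CC50 divided by EC50. CC50 comes from MTT viability of uninfected MT-4 cells. EC50 comes from MTT-read protection of MT-4 cells infected with HIV-1 IIIB or HIV-2 ROD. Each value was run in at least triplicate.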

[4] = test system: Human immunodeficiency virus 2; assay: Antiviral activity against HIV2 ROD infected in human MT4 cells assessed as reduction in virus induced cytopathic effect measured after 5 days by MTT assay; format: functional, organism-based; settings: Human immunodeficiency virus 2, ROD, MT4, 120 h
Method in brief: (§2)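 MT-4 cells were infected with HIV-1 IIIB or HIV-2 ROD, and cell viability was read by MTT. […] Each value was run in at least triplicate and averaged from at least three independent experiments.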

[5] = Selectivity index, ratio of CC50 for cytotoxicity against human MT4 cells to EC50 for antiviral activity against HIV1 IIIB infected in human MT4 cells; format: toxicity, cell-based; settings: read-out: Ratio CC50/EC50; method in brief: as §1
[6] = test system: Human immunodeficiency virus 1; assay: Antiviral activity against HIV1 IIIB infected in human MT4 cells assessed as reduction in virus induced cytopathic effect measured after 5 days by MTT assay; format: functional, organism-based; settings: Human immunodeficiency virus 1, IIIB, MT4, 120 h; method in brief: as §2

Row | SMILES | CC50 at 120 h [1] [µM] | Ratio EC50 [2] | selectivity ratio [3] | EC50 [4] [µM] | selectivity ratio [5] | EC50 [6] [µM]
1 | COc1ccc(N(C)C(=O)[C@H](Cc2cc(F)cc(F)c2)NC(=O)CN(Cc2ccc(F)cc2)C(=O)Cc2ccc3ccccc3c2)cc1 | > 160 | – | – | – | – | –
2 | COc1ccc(N(C)C(=O)[C@H](Cc2ccccc2)NC(=O)Cn2ccc(NC(=O)c3ccc(N)cc3)cc2=O)cc1 | 189 | > 11.04 | 11 | 17.1 | – | –
3 | COc1ccc(N(C)C(=O)[C@H](Cc2ccccc2)NC(=O)CN2CCN(C(=O)c3ccc(NC(=O)C(F)(F)F)cc3)CC2=O)cc1 | > 195 | 10.54 | > 13.1 | 15 | > 1.24 | –
4 | COc1ccc(N(C)C(=O)[C@H](Cc2cc(F)cc(F)c2)NC(=O)CN(CC2CCCCC2)C(=O)Cc2c[nH]c3ccc(Br)cc23)cc1 | 17.6 | – | < 1 | > 17.6 | < 1 | > 17.6
5 | COc1ccc(-n2c(SCC#N)nnc2[C@H](Cc2ccccc2)NC(=O)Cc2c(C)[nH]c3ccccc23)cc1 | – | 0.22 | 36 | 2.69 | 163 | 0.59
6 | COc1ccc(N(C)C(=O)[C@H](Cc2ccccc2)NC(=O)Cn2ccc(NC(=O)c3ccc(Cl)cc3)cc2=O)cc1 | 25.5 | – | – | > 25.5 | – | > 25.5
7 | COc1ccc(-n2c(SCCCN3CCOCC3)nnc2[C@H](Cc2ccccc2)NC(=O)Cc2c(C)[nH]c3ccccc23)cc1 | – | 0.16 | 13 | 3.73 | 83 | 0.59
8 | COc1ccc(N(C)C(=O)[C@H](Cc2cc(F)cc(F)c2)NC(=O)CN2CCN(C(=O)c3ccc(NC(C)=O)cc3)CC2=O)cc1 | 196 | 0.92 | 1.02 | – | 1.11 | –
9 | COC(=O)C(C)(C)Sc1nnc([C@H](Cc2ccccc2)NC(=O)Cc2c(C)[nH]c3ccccc23)n1-c1ccc(OC)cc1 | 22.6 | 0.13 | – | > 22.6 | 8 | 2.88
10 | COc1ccc(N(C)C(=O)[C@H](Cc2ccccc2)NC(=O)Cn2ccc(NC(=O)c3ccc4ccccc4c3)cc2=O)cc1 | 27.6 | – | – | > 27.6 | – | > 27.6
11 | COc1ccc(N(C)C(=O)[C@H](Cc2cc(F)cc(F)c2)NC(=O)CN(Cc2ccccc2)C(=O)Cc2ccc3ccccc3c2)cc1 | 176 | – | < 1 | > 18.9 | < 1 | –
12 | COc1ccc(N(C)C(=O)[C@H](Cc2ccccc2)NC(=O)CN2CCN(C(=O)c3ccc(NS(C)(=O)=O)cc3)CC2=O)cc1 | > 201 | < 0.96 | – | – | > 1.05 | –
13 | COc1ccc(-n2c(SCCC3CCCCC3)nnc2[C@H](Cc2ccccc2)NC(=O)Cc2c(C)[nH]c3ccccc23)cc1 | > 206 | – | – | – | – | –
14 | COc1ccc(-n2c(SCCC(F)(F)F)nnc2[C@H](Cc2ccccc2)NC(=O)Cc2c(C)[nH]c3ccccc23)cc1 | 30.8 | < 0.09 | – | > 30.8 | 11 | 2.87
15 | COc1ccc(N(C)C(=O)[C@H](Cc2ccccc2)NC(=O)CN2CCN(C(=O)Cc3c[nH]c4ccc(O)cc34)CC2=O)cc1 | > 209 | 1.06 | > 1.12 | – | > 1.06 | –
16 | COc1ccc(N(C)C(=O)[C@H](Cc2cc(F)cc(F)c2)NC(=O)CN(Cc2ccc(F)cc2)C(=O)Cc2c(C)[nH]c3ccccc23)cc1 | 22.6 | < 0.12 | – | > 22.6 | 8 | 2.79

Row | SMILES | CC50 at 120 h [1] [µM] | Ratio EC50 [2] | selectivity ratio [3] | EC50 [4] [µM] | selectivity ratio [5] | EC50 [6] [µM]
17 | O=C(CN1CCN(S(=O)(=O)c2ccc([N+](=O)[O-])cc2)CC1)N[C@@H](Cc1ccccc1)c1nc2ccccc2c(=O)n1-c1ccc(S(=O)(=O)N2CCS(=O)(=O)CC2)cc1 | > 145 | – | > 198 | 0.73 | > 11.5 | 12.6
18 | COc1ccc(N(C)C(=O)[C@H](Cc2ccccc2)NC(=O)Cn2ccc(NC(=O)c3ccc([N+](=O)[O-])cc3)cc2=O)cc1 | 31.9 | – | – | > 31.9 | – | > 31.9
19 | COc1ccc(N(C)C(=O)[C@H](Cc2cc(F)cc(F)c2)NC(=O)CN(Cc2ccc(C#N)cc2)C(=O)Cc2ccc3ccccc3c2)cc1 | > 189 | 1.17 | > 1 | – | – | –
20 | COc1ccc(-n2c(SCc3ccncc3)nnc2[C@H](Cc2ccccc2)NC(=O)Cc2c(C)[nH]c3ccccc23)cc1 | – | 0.68 | 6 | 4.27 | 9 | 2.89
21 | COc1ccc(N(C)C(=O)[C@H](Cc2ccccc2)NC(=O)CN2CCN(C(=O)c3ccc(NC(=O)C4CC4)cc3)CC2=O)cc1 | 168 | > 11.15 | 11.2 | 15 | < 1 | –
22 | COc1ccc(N(C)C(=O)[C@H](Cc2ccccc2)NC(=O)CN2CCN(C(=O)c3ccc(NC(C)=O)cc3)CC2=O)cc1 | > 213 | 1.1 | > 1.16 | – | > 1.05 | –
23 | COc1ccc(N(C)C(=O)[C@H](Cc2ccccc2)NC(=O)Cn2ccc(NC(=O)c3ccc(Br)cc3)cc2=O)cc1 | 23.5 | – | – | > 23.5 | – | > 23.5
24 | COc1ccc(-n2c(SCCN(C)C)nnc2[C@H](Cc2ccccc2)NC(=O)Cc2c(C)[nH]c3ccccc23)cc1 | – | < 0.04 | – | > 22.9 | 27 | 0.85
25 | COc1ccc(N(C)C(=O)[C@H](Cc2cc(F)cc(F)c2)NC(=O)CN(Cc2ccc(F)cc2)C(=O)Cc2cccc3ccccc23)cc1 | > 191 | > 32.6 | > 33 | 5.87 | – | –
26 | COc1ccc(-n2c(SCCF)nnc2[C@H](Cc2ccccc2)NC(=O)Cc2c(C)[nH]c3ccccc23)cc1 | – | 0.3 | 6 | 4.07 | 20 | 1.24
27 | COc1ccc(-n2c(SCc3cccnc3)nnc2[C@H](Cc2ccccc2)NC(=O)Cc2c(C)[nH]c3ccccc23)cc1 | 24 | < 0.38 | – | > 7.81 | 8 | 2.99
28 | COc1ccc(N(C)C(=O)[C@H](Cc2cc(F)cc(F)c2)NC(=O)CN2CCN(C(=O)c3ccc(NS(C)(=O)=O)cc3)CC2=O)cc1 | > 190 | 0.88 | > 1.04 | – | > 1.18 | –
29 | COc1ccc(-n2c(SCc3ccc(B(O)O)cc3)nnc2[C@H](Cc2ccccc2)NC(=O)Cc2c(C)[nH]c3ccccc23)cc1 | 20.8 | < 0.13 | – | > 20.8 | 8 | 2.71
30 | COc1ccc(N(C)C(=O)[C@H](Cc2cc(F)cc(F)c2)NC(=O)CN2CCN(C(=O)Cc3c[nH]c4ccc(O)cc34)CC2=O)cc1 | 132 | – | 2.65 | 49.6 | < 1 | –
31 | COc1ccc(-n2c(SCCN3CCOCC3)nnc2[C@H](Cc2ccccc2)NC(=O)Cc2c(C)[nH]c3ccccc23)cc1 | – | 0.16 | 16 | 4.98 | 103 | 0.79
